According to ChEMBL document CHEMBL1150415 (J Med Chem, 2008):
Activity calls are given as the source filed them. The calls are words filed in the database; no cut-off is given here.

Columns and labels:
[1] = Ratio of AUC in Sprague-Dawley rat at 25 mg/kg, po to IC50 for TXB2 production in Sprague-Dawley rat whole blood; format: functional
Rattus norvegicus [2] = test: Inhibition of PGE2 production in carrageenan-stimulated rat air pouch model at 5 mg/kg, po after 6 hrs; format: functional
How it was run: (§1)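 Carrageenan was injected into a preformed air pouch 2 h after oral drug. Pouch contents were removed 6 h later and PGE2 was quantified.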

Rattus norvegicus [3] = test: Inhibition of PGE2 production in carrageenan-stimulated orally dosed rat air pouch model after 6 hrs; format: functional; conditions: po; how it was run: as §1
Rattus norvegicus [4] = test: Inhibition of carrageenan-induced paw edema in po dosed Sprague-Dawley rat administered 2 hrs before carrageenan challenge; format: functional
[5] = Inhibition of cytosolic phospholipase A2alpha by GLU micelle assay
How it was run: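 Micellar assay with 7-hydroxycoumarinyl-γ-linolenate (GLU) substrate, presenting inhibitor and substrate to the enzyme in high-lipid micelles. Each run gives the mean of duplicate assays, and values come from at least two runs.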

Blood [6] = test: Inhibition of TXB2 production in Sprague-Dawley rat whole blood; format: functional, tissue-based
How it was run: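 Rat whole blood stimulated with calcium ionophore A23187 at 5 µM, with thromboxane B2 measured. Each run gives the mean of triplicate assays, and values come from at least two runs.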

[7] = Plasma concentration in collagen-induced arthritis mouse model at 100 mg/kg, po twice daily after 1.5 hrs; format: ADME, organism-based; set-up: dose 100 mg/kg, route oral
Mus musculus = test: Plasma concentration in collagen-induced arthritis mouse model at 100 mg/kg, po twice daily after 12 to 14 hrs; format: ADME, organism-based; set-up: dose 100 mg/kg, route oral; conditions: in vivo
Rattus norvegicus [8] = test: Reduction in synovitis damage in Freund's adjuvant-induced arthritis Lewis rat model at 25 mg/kg, po for 11 days; format: functional, organism-based; set-up: dose 25 mg/kg
How it was run: (§2)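 Arthritis was induced in Lewis rats by intradermal complete Freund's adjuvant at the base of the tail. Oral treatment began on day 8, when mean clinical joint scores were 12, and continued for 11 days. Tarsal joints were taken at necropsy and lesions were scored histologically in blinded fashion.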

Rattus norvegicus [9] = test: Reduction in synovitis damage in Freund's adjuvant-induced arthritis Lewis rat model at 5 mg/kg, po for 11 days; format: functional, organism-based; set-up: dose 5 mg/kg; how it was run: as §2
Rattus norvegicus [10] = test: Reduction in cartilage damage in Freund's adjuvant-induced arthritis Lewis rat model at 50 mg/kg, po for 11 days; format: functional, organism-based; set-up: dose 50 mg/kg; how it was run: as §2
Rattus norvegicus [11] = test: Reduction in cartilage damage in Freund's adjuvant-induced arthritis Lewis rat model at 25 mg/kg, po for 11 days; format: functional, organism-based; set-up: dose 25 mg/kg; how it was run: as §2
Rattus norvegicus [12] = test: Reduction in cartilage damage in Freund's adjuvant-induced arthritis Lewis rat model at 5 mg/kg, po for 11 days; format: functional, organism-based; set-up: dose 5 mg/kg; how it was run: as §2
Ovis aries [13] = test: Effect on late asthmatic response in Ascaris Suum antigen-induced reversible airway bronchoconstriction sheep model assessed as reduction in lung resistance at 10 mg/kg, po bid administered 2 hrs before antigen challenge measured 5 to 8 hrs after challenge; format: functional; set-up: scale not given: the % may be the effect or the level left
Rattus norvegicus [14] = test: Reduction in synovitis damage in Freund's adjuvant-induced arthritis Lewis rat model at 50 mg/kg, po for 11 days; format: functional, organism-based; set-up: dose 50 mg/kg; how it was run: as §2
[15] = Plasma concentration in adjuvant-induced arthritis Lewis rat model at 25 mg/kg, po after 4 hrs; format: ADME, organism-based; set-up: dose 25 mg/kg, route oral
[16] = Inhibition of cytosolic phospholipase A2alpha at 0.020 uM
How it was run: (§3)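 Isolated enzyme activity on PAPC (1-palmitoyl-2-arachidonoyl-sn-glycero-3-phosphocholine) liposome substrate.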

[17] = biological target: T1, Cytosolic phospholipase A2 beta (Homo sapiens) (UniProt P0C869); test: Inhibition of cytosolic phospholipase A2beta at 0.5 uM; how it was run: as §3
T1 sequence (whole entry): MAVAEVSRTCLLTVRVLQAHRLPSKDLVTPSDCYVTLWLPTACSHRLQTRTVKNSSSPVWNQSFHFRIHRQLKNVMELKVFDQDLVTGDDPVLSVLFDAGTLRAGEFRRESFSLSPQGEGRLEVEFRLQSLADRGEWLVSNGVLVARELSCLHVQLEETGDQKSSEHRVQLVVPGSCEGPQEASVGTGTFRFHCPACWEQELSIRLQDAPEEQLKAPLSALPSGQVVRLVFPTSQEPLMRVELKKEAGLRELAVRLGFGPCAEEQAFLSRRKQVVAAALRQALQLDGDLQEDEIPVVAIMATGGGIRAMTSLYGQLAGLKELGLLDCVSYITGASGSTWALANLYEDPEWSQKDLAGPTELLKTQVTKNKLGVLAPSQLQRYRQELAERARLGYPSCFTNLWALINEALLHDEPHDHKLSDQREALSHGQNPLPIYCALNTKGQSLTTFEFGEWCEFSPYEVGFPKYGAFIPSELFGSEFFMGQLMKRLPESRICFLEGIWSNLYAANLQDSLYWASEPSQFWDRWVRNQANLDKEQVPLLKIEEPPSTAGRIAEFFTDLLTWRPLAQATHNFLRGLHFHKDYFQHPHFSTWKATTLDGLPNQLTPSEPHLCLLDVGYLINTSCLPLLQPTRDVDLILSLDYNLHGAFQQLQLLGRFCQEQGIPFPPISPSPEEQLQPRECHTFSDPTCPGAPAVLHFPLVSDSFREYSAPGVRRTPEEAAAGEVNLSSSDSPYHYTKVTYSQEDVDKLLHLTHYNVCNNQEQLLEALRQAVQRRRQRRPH

[18] = biological target: T2, Cytosolic phospholipase A2 gamma (Homo sapiens) (UniProt Q9UP65); test: Inhibition of cytosolic phospholipase A2gamma at 0.5 uM; how it was run: as §3
T2 sequence (whole entry): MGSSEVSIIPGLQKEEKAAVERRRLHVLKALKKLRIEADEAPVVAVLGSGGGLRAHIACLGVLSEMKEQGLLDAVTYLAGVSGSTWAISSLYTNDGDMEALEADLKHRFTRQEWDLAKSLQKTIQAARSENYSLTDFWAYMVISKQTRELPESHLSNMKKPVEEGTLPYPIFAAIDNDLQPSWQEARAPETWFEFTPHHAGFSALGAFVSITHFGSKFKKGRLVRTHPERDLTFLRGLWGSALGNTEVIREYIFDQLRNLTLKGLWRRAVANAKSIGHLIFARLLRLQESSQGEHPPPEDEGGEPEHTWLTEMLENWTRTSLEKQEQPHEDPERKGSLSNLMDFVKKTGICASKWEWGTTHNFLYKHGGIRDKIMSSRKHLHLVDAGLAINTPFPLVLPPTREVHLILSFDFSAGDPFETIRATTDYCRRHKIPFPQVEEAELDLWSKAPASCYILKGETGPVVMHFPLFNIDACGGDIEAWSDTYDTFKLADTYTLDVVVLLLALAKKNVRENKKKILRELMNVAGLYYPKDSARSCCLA

[19] = Inhibition of cytosolic phospholipase A2alpha
[20] = Inhibition of secreted phospholipase A2 at 0.5 uM
How it was run: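 Type II secreted PLA2 activity measured with PAPE (1-palmitoyl-2-arachidonoyl-sn-glycero-3-phosphoethanolamine) liposomes as substrate.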

[21] = Oral bioavailability in rat; format: ADME, organism-based; conditions: in vivo
Rattus norvegicus [22] = test: Inhibition of carrageenan-induced paw edema in Sprague-Dawley rat administered 2 hrs before carrageenan challenge at 25 mg/kg, po; format: functional
[23] = Plasma clearance in Sprague-Dawley rat at 2 mg/kg, iv; format: ADME, organism-based; set-up: dose 2 mg/kg, route intravenous
MC9 [24] = test: Inhibition of LTB4 production in mouse MC9 cells; format: functional, cell-based
MC9 [25] = test: Inhibition of PGF2alpha production in mouse MC9 cells; format: functional, cell-based
MC9 [26] = test: Inhibition of PGF2apha production in arachidonic acid-stimulated mouse MC9 cells; format: functional, cell-based
Blood [27] = test: Inhibition of TXB2 production in human whole blood at 0.039 uM; format: functional
How it was run: (§4)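 Human whole blood stimulated with calcium ionophore A23187 at 30 µM. Several arachidonic acid metabolites (LTB4, PGE2, PGF2α, TXB2) and PAF production were quantified.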

Blood [28] = test: Inhibition of LTB4 production in human whole blood at 0.039 uM; format: functional; how it was run: as §4
Blood [29] = test: Inhibition of PGE2 production in human whole blood at 0.039 uM; format: functional; how it was run: as §4
Blood [30] = test: Inhibition of PGF2alpha production in human whole blood at 0.039 uM; format: functional; how it was run: as §4
Blood [31] = test: Inhibition of PAF production in human whole blood at 0.039 uM; format: functional; how it was run: as §4
[32] = Plasma concentration in collagen-induced arthritis mouse model at 100 mg/kg, po twice daily after 3 hrs; format: ADME, organism-based; set-up: dose 100 mg/kg, route oral
[33] = Plasma concentration in adjuvant-induced arthritis Lewis rat model at 50 mg/kg, po after 4 hrs; format: ADME, organism-based; set-up: dose 50 mg/kg, route oral
[34] = Plasma concentration in adjuvant-induced arthritis Lewis rat model at 5 mg/kg, po after 4 hrs; format: ADME, organism-based; set-up: dose 5 mg/kg, route oral
[35] = Plasma concentration in adjuvant-induced arthritis Lewis rat model at 50 mg/kg, po after 16 hrs; format: ADME, organism-based; set-up: dose 50 mg/kg, route oral
[36] = Plasma concentration in adjuvant-induced arthritis Lewis rat model at 25 mg/kg, po after 16 hrs; format: ADME, organism-based; set-up: dose 25 mg/kg, route oral
[37] = Plasma concentration in adjuvant-induced arthritis Lewis rat model at 5 mg/kg, po after 16 hrs; format: ADME, organism-based; set-up: dose 5 mg/kg, route oral
[38] = tested on: Prostaglandin G/H synthase 2, cyclooxygenase-2; test: Inhibition of COX2 in microsomes at 100 uM
[39] = tested on: Prostaglandin G/H synthase 1, cyclooxygenase-1; test: Inhibition of COX1 in microsomes at 100 uM
Ovis aries [40] = test: Inhibition of acute hyperresponsiveness in Ascaris Suum antigen-induced reversible airway bronchoconstriction sheep model assessed as reduction in lung resistance at 10 mg/kg, po bid administered and measured after 16 hrs

Compound: O=C(O)c1ccc(OCCc2c(CCNS(=O)(=O)Cc3ccc(Cl)c(Cl)c3)n(C(c3ccccc3)c3ccccc3)c3ccc(Cl)cc23)cc1 [ECOPLADIB]
- Ratio [1]: 18 h
- inhibition in vivo at 5 mg/kg (Rattus norvegicus [2]): < 10%
- ED50 (Rattus norvegicus [3]): 10 mg/kg
- ED50 (Rattus norvegicus [4]): 40 mg/kg
- IC50 [5]: 150 nM
- IC50 (Blood [6]): 160 nM
- concentration at 1.5 h [7]: 4080 ng/mL
- Cp (Mus musculus): 531 ng/mL

Compound: Cc1cccc(C)c1CS(=O)(=O)NCCc1c(CCCc2ccc(C(=O)O)cc2)c2cc(Cl)ccc2n1C(c1ccccc1)c1ccccc1
- Activity (Rattus norvegicus [8]): Active
- Activity (Rattus norvegicus [9]): Active
- Activity (Rattus norvegicus [10]): Active
- Activity (Rattus norvegicus [11]): Active
- Activity (Rattus norvegicus [12]): Active
- Activity (Ovis aries [13]): 85%
- Ratio [1]: 160 h
- Activity (Rattus norvegicus [14]): Active
- concentration at 4 h [15]: 698 ng/mL
- inhibition [16]: > 90%
- Activity [17]: inactive
- Activity [18]: inactive
- IC50 [19]: < 10 nM
- Activity [20]: inactive
- bioavailability [21]: 4%
- inhibition in vivo at 5 mg/kg (Rattus norvegicus [2]): > 50%
- ED50 (Rattus norvegicus [3]): 3.5 mg/kg
- inhibition in vivo at 25 mg/kg (Rattus norvegicus [22]): 34%
- ED50 (Rattus norvegicus [4]): 8 mg/kg
- IC50 [5]: 10 nM
- clearance [23]: 3 mL/min/kg
- IC50 (MC9 [24]): 12 nM
- IC50 (MC9 [25]): 6 nM
- IC50 (MC9 [26]): > 1000 nM
- inhibition at 0.039 µM (Blood [27]): 72%
- inhibition at 0.039 µM (Blood [28]): 78%
- inhibition at 0.039 µM (Blood [29]): 79%
- inhibition at 0.039 µM (Blood [30]): 72%
- inhibition at 0.039 µM (Blood [31]): 57%
- concentration at 3 h [32]: 923 ng/mL
- Cp (Mus musculus): 118 ng/mL
- concentration at 4 h [33]: 1140 ng/mL
- concentration at 4 h [34]: 69 ng/mL
- concentration at 16 h [35]: 110 ng/mL
- concentration at 16 h [36]: 73 ng/mL
- concentration at 16 h [37]: 26 ng/mL
- Activity [38]: inactive
- Activity [39]: inactive
- Activity (Ovis aries [40]): Active
